Source: publication PMC12744601 (Infection and Drug Resistance, 2025)
In brackets after ≈: the same amount, converted by molar mass.

Tested on: daptomycin-non-susceptible VRE strain (clinical DRE isolate)
Experiment: Minimum inhibitory concentration
Format: cell-based, Enterococcus faecium
Procedure, shortened: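 Clinical daptomycin-non-susceptible VRE isolate from a bloodstream infection. Species identified by VITEK 2. […] Fosfomycin MIC by agar dilution and ceftaroline MIC by broth microdilution. Breakpoints per CLSI.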

Row | MIC (Enterococcus, VRE) [µg/mL] | Structure (SMILES) | other results
1 | > 8 | CCO/N=C(\C(=O)N[C@@H]1C(=O)N2C(C(=O)[O-])=C(Sc3nc(-c4cc[n+](C)cc4)cs3)CS[C@H]12)c1nsc(N)n1 [Ceftaroline, ceftaroline] | –
2 | – | CN[C@H](CC(C)C)C(=O)N[C@H]1C(=O)N[C@@H](CC(N)=O)C(=O)N[C@H]2C(=O)N[C@H]3C(=O)N[C@H](C(=O)N[C@H](C(=O)O)c4cc(O)cc(O)c4-c4cc3ccc4O)[C@H](O)c3ccc(c(Cl)c3)Oc3cc2cc(c3O[C@@H]2O[C@H](CO)[C@@H](O)[C@H](O)[C@H]2O[C@H]2C[C@](C)(N)[C@H](O)[C@H](C)O2)Oc2ccc(cc2Cl)[C@H]1O [vancomycin] | MIC (Sensititre GPN3F system, clinical DRE isolate): > 128 µg/mL
3 | – | CCCCCCCCCC(=O)N[C@@H](Cc1c[nH]c2ccccc12)C(=O)N[C@H](CC(N)=O)C(=O)N[C@@H](CC(=O)O)C(=O)N[C@@H]1C(=O)NCC(=O)N[C@@H](CCCN)C(=O)N[C@@H](CC(=O)O)C(=O)N[C@H](C)C(=O)N[C@@H](CC(=O)O)C(=O)NCC(=O)N[C@H](CO)C(=O)N[C@@H]([C@H](C)CC(=O)O)C(=O)N[C@@H](CC(=O)c2ccccc2N)C(=O)O[C@@H]1C [Daptomycin, daptomycin] | MIC (broth microdilution, cation-adjusted Mueller-Hinton broth supplemented with 50 mg/mL calcium, clinical DRE isolate): 8 µg/mL (≈ 4.94 µM)
4 | 128 (≈ 927 µM) | C[C@@H]1O[C@@H]1P(=O)(O)O [Fosfomycin, fosfomycin] | –
